{
  "source": "ChEMBL document CHEMBL2311425",
  "about": "“Histone deacetylase (HDAC) inhibitors with a novel connecting unit linker region reveal a selectivity profile for HDAC4 and HDAC5 with improved activity against chemoresistant cancer cells” (J Med Chem, 2013)",
  "key": {"Histone deacetylase 2": {"target": "Histone deacetylase 2 (Homo sapiens, UniProt Q92769)", "sequence (Q92769 whole entry)": "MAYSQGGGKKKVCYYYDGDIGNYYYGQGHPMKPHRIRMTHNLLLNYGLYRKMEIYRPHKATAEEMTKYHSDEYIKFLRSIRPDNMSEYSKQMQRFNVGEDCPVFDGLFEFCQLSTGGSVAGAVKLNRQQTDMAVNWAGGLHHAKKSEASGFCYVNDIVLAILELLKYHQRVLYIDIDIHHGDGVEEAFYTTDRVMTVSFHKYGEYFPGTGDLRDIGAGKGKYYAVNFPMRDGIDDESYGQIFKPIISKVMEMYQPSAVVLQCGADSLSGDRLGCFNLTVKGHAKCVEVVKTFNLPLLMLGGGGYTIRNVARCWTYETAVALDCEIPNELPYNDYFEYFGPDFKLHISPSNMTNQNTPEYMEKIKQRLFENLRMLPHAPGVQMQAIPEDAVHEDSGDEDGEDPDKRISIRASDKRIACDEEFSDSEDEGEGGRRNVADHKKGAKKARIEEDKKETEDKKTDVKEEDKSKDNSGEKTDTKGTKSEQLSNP", "assay": "Inhibition of human HDAC2 by fluorescence assay"}, "Histone deacetylase 11": {"target": "T1, Histone deacetylase 11 (Homo sapiens, UniProt Q96DB2)", "T1 sequence (Q96DB2 whole entry)": "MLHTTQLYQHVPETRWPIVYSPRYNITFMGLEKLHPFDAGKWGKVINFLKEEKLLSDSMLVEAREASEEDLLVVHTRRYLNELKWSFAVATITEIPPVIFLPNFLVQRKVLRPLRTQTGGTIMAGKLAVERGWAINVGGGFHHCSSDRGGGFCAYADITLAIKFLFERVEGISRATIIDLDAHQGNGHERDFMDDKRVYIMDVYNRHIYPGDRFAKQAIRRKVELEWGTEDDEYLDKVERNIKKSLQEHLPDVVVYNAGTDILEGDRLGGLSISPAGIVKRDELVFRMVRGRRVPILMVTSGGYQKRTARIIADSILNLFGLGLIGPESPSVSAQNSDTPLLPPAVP", "assay": "Inhibition of human HDAC11 by fluorescence assay"}, "MDA-MB-231 [1]": {"test_system": "MDA-MB-231", "assay": "Cytotoxicity against cisplatin sensitive human MDA-MB-231 cells after 72 hrs by MTT assay", "type": "functional, cell-based", "settings": "MDA-MB-231, 72 h", "outline": "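MDA-MB-231 (parental), 10 000 cells/well, in DMEM with 15% FCS at 37 °C, 5% CO2. Compounds added 24 h after seeding for 72 h. MTT (5 mg/mL in PBS) was added, formazan dissolved in DMSO, absorbance read at 544 and 690 nm. IC50 from four-parameter logistic fit of ≥3 experiments in triplicate.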"}, "Histone deacetylase [2]": {"target": "Histone deacetylase", "assay": "Inhibition of HDAC in cisplatin sensitive human CAL27 cells after 18 hrs by fluorescence assay", "type": "cell-based", "settings": "cal-27"}, "Histone deacetylase 1": {"target": "Histone deacetylase 1 (Homo sapiens, UniProt Q13547)", "sequence (Q13547 whole entry)": "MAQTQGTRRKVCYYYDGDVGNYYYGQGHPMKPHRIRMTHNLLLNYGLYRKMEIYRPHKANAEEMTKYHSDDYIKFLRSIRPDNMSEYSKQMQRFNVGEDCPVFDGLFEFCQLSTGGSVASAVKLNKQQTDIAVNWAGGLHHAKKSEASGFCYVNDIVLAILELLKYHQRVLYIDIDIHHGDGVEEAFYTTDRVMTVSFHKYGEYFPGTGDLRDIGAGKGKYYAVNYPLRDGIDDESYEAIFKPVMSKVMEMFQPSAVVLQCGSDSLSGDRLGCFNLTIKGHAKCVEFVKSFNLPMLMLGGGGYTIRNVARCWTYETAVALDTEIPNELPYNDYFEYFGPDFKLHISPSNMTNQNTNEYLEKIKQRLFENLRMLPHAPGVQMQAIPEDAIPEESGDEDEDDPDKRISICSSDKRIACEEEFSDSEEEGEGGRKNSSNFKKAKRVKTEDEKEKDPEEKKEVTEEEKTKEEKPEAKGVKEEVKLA", "assay": "Inhibition of human HDAC1 by fluorescence assay"}, "Histone deacetylase [3]": {"target": "Histone deacetylase", "assay": "Inhibition of HDAC in cisplatin resistant human CAL27 cells after 18 hrs by fluorescence assay", "type": "cell-based", "settings": "cal-27"}, "Histone deacetylase [4]": {"target": "Histone deacetylase", "assay": "Inhibition of HDAC in cisplatin sensitive human KYSE-510 cells after 18 hrs by fluorescence assay", "type": "cell-based"}, "Histone deacetylase 5": {"target": "Histone deacetylase 5 (Homo sapiens, UniProt Q9UQL6)", "sequence (Q9UQL6 whole entry)": "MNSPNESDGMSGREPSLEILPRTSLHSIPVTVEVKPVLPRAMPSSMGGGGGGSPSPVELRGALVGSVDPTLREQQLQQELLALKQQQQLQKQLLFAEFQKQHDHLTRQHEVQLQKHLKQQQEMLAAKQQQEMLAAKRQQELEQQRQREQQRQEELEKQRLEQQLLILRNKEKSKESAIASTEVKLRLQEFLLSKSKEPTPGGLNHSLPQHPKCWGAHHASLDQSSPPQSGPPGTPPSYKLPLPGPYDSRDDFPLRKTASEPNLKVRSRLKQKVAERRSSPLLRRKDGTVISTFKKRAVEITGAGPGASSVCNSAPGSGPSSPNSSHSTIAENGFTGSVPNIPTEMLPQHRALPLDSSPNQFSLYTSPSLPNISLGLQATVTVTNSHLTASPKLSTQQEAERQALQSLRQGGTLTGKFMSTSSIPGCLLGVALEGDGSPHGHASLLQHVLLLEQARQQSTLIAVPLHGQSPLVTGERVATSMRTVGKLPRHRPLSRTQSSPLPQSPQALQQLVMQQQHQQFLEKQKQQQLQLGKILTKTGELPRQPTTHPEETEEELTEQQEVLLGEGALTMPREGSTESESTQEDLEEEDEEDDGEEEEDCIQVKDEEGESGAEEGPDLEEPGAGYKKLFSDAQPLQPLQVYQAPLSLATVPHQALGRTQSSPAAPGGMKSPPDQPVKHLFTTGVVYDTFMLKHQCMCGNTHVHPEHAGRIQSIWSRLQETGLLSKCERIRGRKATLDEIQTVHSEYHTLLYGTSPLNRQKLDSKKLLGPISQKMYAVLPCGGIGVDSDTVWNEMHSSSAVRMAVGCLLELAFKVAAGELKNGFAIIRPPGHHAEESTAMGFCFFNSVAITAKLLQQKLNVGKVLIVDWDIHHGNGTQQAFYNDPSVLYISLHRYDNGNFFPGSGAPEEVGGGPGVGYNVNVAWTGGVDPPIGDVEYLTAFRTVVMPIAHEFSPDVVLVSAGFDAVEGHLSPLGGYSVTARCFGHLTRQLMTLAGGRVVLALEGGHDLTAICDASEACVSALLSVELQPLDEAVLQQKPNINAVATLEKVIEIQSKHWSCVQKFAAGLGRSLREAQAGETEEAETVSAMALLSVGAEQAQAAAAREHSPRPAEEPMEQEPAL", "assay": "Inhibition of human HDAC5 by fluorescence assay"}, "KYSE-510 [5]": {"test_system": "KYSE-510", "assay": "Cytotoxicity against cisplatin sensitive human KYSE-510 cells after 72 hrs by MTT assay", "type": "functional, cell-based", "settings": "KYSE-510, 72 h"}, "Histone deacetylase 8": {"target": "T2, Histone deacetylase 8 (Homo sapiens, UniProt Q9BY41)", "T2 sequence (Q9BY41 whole entry)": "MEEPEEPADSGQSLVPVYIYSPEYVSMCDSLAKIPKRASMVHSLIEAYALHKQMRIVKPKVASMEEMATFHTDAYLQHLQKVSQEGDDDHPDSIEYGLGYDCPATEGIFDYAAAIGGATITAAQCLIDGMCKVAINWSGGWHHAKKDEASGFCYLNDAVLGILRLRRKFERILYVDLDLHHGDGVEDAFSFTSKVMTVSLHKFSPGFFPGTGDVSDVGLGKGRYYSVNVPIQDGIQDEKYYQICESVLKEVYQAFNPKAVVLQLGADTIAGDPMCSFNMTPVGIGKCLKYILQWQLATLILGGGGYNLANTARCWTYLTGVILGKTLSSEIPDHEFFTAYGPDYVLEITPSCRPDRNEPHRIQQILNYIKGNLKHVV", "assay": "Inhibition of human HDAC8 by fluorescence assay"}, "MDA-MB-231 [6]": {"test_system": "MDA-MB-231", "assay": "Cytotoxicity against cisplatin resistant human MDA-MB-231 cells after 72 hrs by MTT assay", "type": "functional, cell-based", "settings": "MDA-MB-231, 72 h"}, "A2780": {"test_system": "A2780", "assay": "Cytotoxicity against human A2780 cells after 72 hrs by MTT assay", "type": "functional, cell-based", "settings": "A2780, 72 h"}, "Histone deacetylase [7]": {"target": "Histone deacetylase", "assay": "Inhibition of HDAC in cisplatin resistant human KYSE-510 cells after 18 hrs by fluorescence assay", "type": "cell-based"}, "Histone deacetylase 4": {"target": "Histone deacetylase 4 (Homo sapiens, UniProt P56524)", "sequence (P56524 whole entry)": "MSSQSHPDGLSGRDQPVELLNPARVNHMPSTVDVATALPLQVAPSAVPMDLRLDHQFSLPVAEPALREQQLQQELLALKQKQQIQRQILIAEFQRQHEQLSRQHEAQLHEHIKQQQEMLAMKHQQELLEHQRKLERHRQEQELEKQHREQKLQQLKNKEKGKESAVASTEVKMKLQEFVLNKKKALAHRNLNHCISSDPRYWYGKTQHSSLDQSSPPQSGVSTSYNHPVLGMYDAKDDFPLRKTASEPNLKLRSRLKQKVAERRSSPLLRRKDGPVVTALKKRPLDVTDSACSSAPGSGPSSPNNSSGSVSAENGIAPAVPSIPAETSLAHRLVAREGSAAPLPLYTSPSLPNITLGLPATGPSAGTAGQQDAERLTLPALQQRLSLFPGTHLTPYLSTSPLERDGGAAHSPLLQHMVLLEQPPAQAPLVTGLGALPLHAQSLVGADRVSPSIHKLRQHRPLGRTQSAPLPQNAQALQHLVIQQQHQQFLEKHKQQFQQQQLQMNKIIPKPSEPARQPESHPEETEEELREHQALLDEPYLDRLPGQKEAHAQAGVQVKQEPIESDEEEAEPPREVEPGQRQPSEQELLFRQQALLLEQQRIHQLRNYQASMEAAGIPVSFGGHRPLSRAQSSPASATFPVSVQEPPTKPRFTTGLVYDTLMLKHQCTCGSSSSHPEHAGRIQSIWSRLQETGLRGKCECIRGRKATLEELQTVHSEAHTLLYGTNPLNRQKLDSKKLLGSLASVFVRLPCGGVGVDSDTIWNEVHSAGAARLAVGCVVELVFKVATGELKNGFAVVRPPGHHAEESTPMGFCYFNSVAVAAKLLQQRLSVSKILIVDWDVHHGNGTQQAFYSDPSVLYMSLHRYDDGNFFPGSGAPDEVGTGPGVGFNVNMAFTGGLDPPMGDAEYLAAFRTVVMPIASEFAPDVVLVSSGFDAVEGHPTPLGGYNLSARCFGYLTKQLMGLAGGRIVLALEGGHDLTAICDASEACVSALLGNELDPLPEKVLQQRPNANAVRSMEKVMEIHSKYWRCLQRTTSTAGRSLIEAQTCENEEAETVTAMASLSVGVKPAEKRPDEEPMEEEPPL", "assay": "Inhibition of human HDAC4 by fluorescence assay"}, "[8]": {"target": "T3, Protein deacetylase HDAC6 (Homo sapiens, UniProt Q9UBN7)", "T3 sequence (Q9UBN7 whole entry)": "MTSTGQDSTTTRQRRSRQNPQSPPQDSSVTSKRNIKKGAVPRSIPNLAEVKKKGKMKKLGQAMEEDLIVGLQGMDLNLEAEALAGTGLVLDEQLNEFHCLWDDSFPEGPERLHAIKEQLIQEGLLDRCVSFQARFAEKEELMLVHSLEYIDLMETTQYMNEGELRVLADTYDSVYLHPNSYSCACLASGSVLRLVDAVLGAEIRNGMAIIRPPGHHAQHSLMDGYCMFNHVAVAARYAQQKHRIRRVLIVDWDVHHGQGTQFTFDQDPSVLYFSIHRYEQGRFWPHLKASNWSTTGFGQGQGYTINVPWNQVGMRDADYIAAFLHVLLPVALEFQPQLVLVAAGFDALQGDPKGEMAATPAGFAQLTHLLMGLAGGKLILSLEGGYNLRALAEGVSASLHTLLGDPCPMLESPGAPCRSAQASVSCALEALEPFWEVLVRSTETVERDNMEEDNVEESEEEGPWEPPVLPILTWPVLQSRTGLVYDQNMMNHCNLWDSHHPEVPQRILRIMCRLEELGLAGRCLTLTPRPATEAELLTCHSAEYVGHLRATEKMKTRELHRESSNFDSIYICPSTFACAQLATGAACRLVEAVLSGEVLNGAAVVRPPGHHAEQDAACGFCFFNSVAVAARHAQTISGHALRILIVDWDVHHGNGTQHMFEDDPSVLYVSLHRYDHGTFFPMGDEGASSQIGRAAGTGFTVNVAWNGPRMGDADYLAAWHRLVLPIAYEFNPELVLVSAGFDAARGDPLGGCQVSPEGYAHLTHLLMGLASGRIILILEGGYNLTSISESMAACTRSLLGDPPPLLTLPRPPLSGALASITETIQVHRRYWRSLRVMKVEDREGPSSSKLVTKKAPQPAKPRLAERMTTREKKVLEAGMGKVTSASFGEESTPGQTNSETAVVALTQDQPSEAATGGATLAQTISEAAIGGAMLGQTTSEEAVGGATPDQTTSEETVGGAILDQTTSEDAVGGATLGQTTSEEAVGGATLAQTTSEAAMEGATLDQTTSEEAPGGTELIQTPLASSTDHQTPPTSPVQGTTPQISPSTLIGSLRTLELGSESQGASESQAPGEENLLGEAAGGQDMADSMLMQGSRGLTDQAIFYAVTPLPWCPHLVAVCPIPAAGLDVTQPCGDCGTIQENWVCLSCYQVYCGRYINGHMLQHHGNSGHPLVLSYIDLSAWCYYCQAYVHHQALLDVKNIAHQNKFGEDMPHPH", "assay": "Inhibition of human HDAC6 by fluorescence assay"}, "Histone deacetylase [9]": {"target": "Histone deacetylase", "assay": "Inhibition of HDAC in cisplatin resistant human MDA-MB-231 cells after 18 hrs by fluorescence assay", "type": "cell-based"}, "CAL-27 [10]": {"test_system": "CAL-27", "assay": "Cytotoxicity against cisplatin sensitive human CAL27 cells after 72 hrs by MTT assay", "type": "functional, cell-based", "settings": "CAL-27, 72 h"}, "[11]": {"test_system": "A2780 CisR (Homo sapiens)", "assay": "cells", "settings": "72 h"}, "Histone deacetylase [12]": {"target": "Histone deacetylase", "assay": "Inhibition of HDAC in human A2780 cells after 18 hrs by fluorescence assay", "type": "cell-based"}, "Histone deacetylase [13]": {"target": "Histone deacetylase", "assay": "Inhibition of HDAC in cisplatin sensitive human MDA-MB-231 cells after 18 hrs by fluorescence assay", "type": "cell-based"}, "KYSE-510 [14]": {"test_system": "KYSE-510", "assay": "Cytotoxicity against cisplatin resistant human KYSE-510 cells after 72 hrs by MTT assay", "type": "functional, cell-based", "settings": "KYSE-510, 72 h"}, "Histone deacetylase [15]": {"target": "Histone deacetylase", "assay": "Inhibition of HDAC in cisplatin resistant human A2780 cells after 18 hrs by fluorescence assay", "type": "cell-based"}, "CAL-27 [16]": {"test_system": "CAL-27", "assay": "Cytotoxicity against cisplatin resistant human CAL27 cells after 72 hrs by MTT assay", "type": "functional, cell-based", "settings": "CAL-27, 72 h"}},
  "data": [
    {"compound": "Cc1ccc(C(=O)NOCCCCCC(=O)NO)cc1C", "values": [
      {"measurement": "IC50", "setting": "Histone deacetylase 2", "value": 0.944, "unit": "µM"},
      {"measurement": "IC50", "setting": "Histone deacetylase 11", "value": 0.997, "unit": "µM"},
      {"measurement": "IC50", "setting": "MDA-MB-231 [1]", "value": 2.77, "unit": "µM"},
      {"measurement": "IC50", "setting": "Histone deacetylase [2]", "value": 1.1, "unit": "µM"},
      {"measurement": "IC50", "setting": "Histone deacetylase 1", "value": 0.32, "unit": "µM"},
      {"measurement": "IC50", "setting": "Histone deacetylase [3]", "value": 0.91, "unit": "µM"},
      {"measurement": "IC50", "setting": "Histone deacetylase [4]", "value": 2.82, "unit": "µM"},
      {"measurement": "IC50", "setting": "Histone deacetylase 5", "value": 0.0334, "unit": "µM"},
      {"measurement": "IC50", "setting": "KYSE-510 [5]", "value": 10, "unit": "µM"},
      {"measurement": "IC50", "setting": "Histone deacetylase 8", "value": 0.833, "unit": "µM"},
      {"measurement": "IC50", "setting": "MDA-MB-231 [6]", "value": 3.77, "unit": "µM"},
      {"measurement": "IC50", "setting": "A2780", "value": 1.54, "unit": "µM"},
      {"measurement": "IC50", "setting": "Histone deacetylase [7]", "value": 1.1, "unit": "µM"},
      {"measurement": "IC50", "setting": "Histone deacetylase 4", "value": 0.0826, "unit": "µM"},
      {"measurement": "IC50", "setting": "[8]", "value": 0.0181, "unit": "µM"},
      {"measurement": "IC50", "setting": "Histone deacetylase [9]", "value": 1.66, "unit": "µM"},
      {"measurement": "IC50", "setting": "CAL-27 [10]", "value": 2.9, "unit": "µM"},
      {"measurement": "IC50", "setting": "[11]", "value": 1.78, "unit": "µM"},
      {"measurement": "IC50", "setting": "Histone deacetylase [12]", "value": 1.61, "unit": "µM"},
      {"measurement": "IC50", "setting": "Histone deacetylase [13]", "value": 1.57, "unit": "µM"},
      {"measurement": "IC50", "setting": "KYSE-510 [14]", "value": 9.46, "unit": "µM"},
      {"measurement": "IC50", "setting": "Histone deacetylase [15]", "value": 0.88, "unit": "µM"},
      {"measurement": "IC50", "setting": "CAL-27 [16]", "value": 4.31, "unit": "µM"}
    ]}
  ]
}
